Active and inactive are the calls of the source. The calls are words filed in the database; no cut-off is given here.
Columns and labels:
[1] = target: T1, Hypoxia-inducible factor 1-alpha (Homo sapiens, UniProt Q16665); test: Inhibition of hypoxia-induced HIF1alpha activation in human Hep3B cells after 16 hrs by HRE-luciferase reporter assay; type: cell-based; settings: hep 3b2
Target sequence in this assay (Q16665 whole entry): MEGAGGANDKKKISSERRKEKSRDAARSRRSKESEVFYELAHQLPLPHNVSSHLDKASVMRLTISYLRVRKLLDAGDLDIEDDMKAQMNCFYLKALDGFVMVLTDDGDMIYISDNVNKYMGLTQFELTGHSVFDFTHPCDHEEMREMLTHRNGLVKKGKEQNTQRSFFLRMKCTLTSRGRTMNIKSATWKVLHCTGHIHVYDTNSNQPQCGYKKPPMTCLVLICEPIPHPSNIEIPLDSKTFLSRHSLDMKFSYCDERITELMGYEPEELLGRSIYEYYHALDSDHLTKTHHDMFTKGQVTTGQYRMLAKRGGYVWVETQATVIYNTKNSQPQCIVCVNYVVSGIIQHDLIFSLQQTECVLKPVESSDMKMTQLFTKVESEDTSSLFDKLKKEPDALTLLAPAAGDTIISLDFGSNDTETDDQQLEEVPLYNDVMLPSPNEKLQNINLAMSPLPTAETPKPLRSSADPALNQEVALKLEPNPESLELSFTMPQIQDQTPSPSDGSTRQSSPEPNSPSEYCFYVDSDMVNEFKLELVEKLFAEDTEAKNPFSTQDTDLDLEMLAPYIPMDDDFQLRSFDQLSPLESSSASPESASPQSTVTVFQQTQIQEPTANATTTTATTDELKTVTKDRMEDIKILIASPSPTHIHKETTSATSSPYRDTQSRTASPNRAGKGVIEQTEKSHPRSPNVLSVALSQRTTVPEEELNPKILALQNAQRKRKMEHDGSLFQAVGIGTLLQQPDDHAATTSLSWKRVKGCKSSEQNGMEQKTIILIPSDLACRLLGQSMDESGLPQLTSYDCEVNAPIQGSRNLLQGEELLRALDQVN

[2] = Cytotoxicity against human Hep3B cells after 24 hrs by MTT assay; type: cell-based, Hep 3B2
[3] = target: T1, Hypoxia-inducible factor 1-alpha; test: Inhibition of hypoxia-induced HIF1alpha protein accumulation in nucleus of human Hep3B cells after 12 hrs by Western blot analysis; type: functional, cell-based; settings: Hep 3B2
In short: (§1)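 Hep3B cells were kept under normoxia or hypoxia for 12 h with or without compound. HIF-1α in nuclear extracts was detected by western blot, with the same blot reprobed for topoisomerase-I as loading control. Bands were quantified by image scanning in arbitrary units.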
Target sequence in this assay (Q16665 whole entry, looked up): as the sequence (Q16665 whole entry) above

[4] = target: T1, Hypoxia-inducible factor 1-alpha; test: Inhibition of hypoxia-induced HIF1alpha protein accumulation in nucleus of human Hep3B cells after 12 hrs at 10 uM by Western blot analysis; type: functional, cell-based; settings: Hep 3B2; in short: as §1
Target sequence in this assay (Q16665 whole entry, looked up): as the sequence (Q16665 whole entry) above

[5] = target: T1, Hypoxia-inducible factor 1-alpha; test: Inhibition of HIF1alpha-mediated VEGF production in human Hep3B cells under hypoxic condition after 17.5 hrs by ELISA; type: cell-based; settings: Hep 3B2
In short: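 Hep3B cells were held under normoxia or hypoxia for 17.5 h with or without compound. Secreted VEGF was then measured by ELISA in the culture supernatant.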
Target sequence in this assay (Q16665 whole entry, looked up): as the sequence (Q16665 whole entry) above

| SMILES | IC50 [1] | inhibition [3] | inhibition [4] | inhibition [5] | IC50 [2] |
| --- | --- | --- | --- | --- | --- |
| COc1cccc(-c2ccc(C(=O)Oc3ccc4c(c3)OC(C)(C)C(O)C4)cc2)c1 (stereo not drawn) | 17.2 µM | – | – | – | > 30 µM |
| CC(C)(O)C1Cc2ccc(OC(=O)c3ccc(-c4cccc([N+](=O)[O-])c4)cc3)cc2O1 (stereo not drawn) | > 30 µM | – | – | – | > 30 µM |
| CC(C)(O)C1Cc2cc3cc(-c4ccncc4)oc3cc2O1 (stereo not drawn) | 1.1 µM | – | – | – | > 30 µM |
| COc1cccc(-c2ccc(C(=O)Oc3ccc4c(c3)OC(C(C)(C)O)C4)cc2)c1 (stereo not drawn) | > 30 µM | – | – | – | > 30 µM |
| CC(C)(O)C1Cc2ccc(OC(=O)c3cc(OCc4ccccc4)cc(OCc4ccccc4)c3)cc2O1 (stereo not drawn) | 26.2 µM | – | – | – | > 30 µM |
| Cc1ccc(-c2cc3cc4c(cc3o2)OC(C(C)(C)O)C4)cc1 (stereo not drawn) | 0.31 µM | – | – | – | > 30 µM |
| CC(C)(O)C1Cc2ccc(OC(=O)c3ccc(Br)cc3)cc2O1 (stereo not drawn) | > 30 µM | – | – | – | > 30 µM |
| CC1(C)Oc2cc(OC(=O)c3ccc(OCc4ccccc4)c(OCc4ccccc4)c3)ccc2CC1O (stereo not drawn) | 7.3 µM | – | – | – | > 30 µM |
| COc1ccccc1-c1cc2cc3c(cc2o1)OC(C(C)(C)O)C3 (stereo not drawn) | 0.58 µM | – | – | – | > 30 µM |
| CC1(C)Oc2cc(OC(=O)c3cc(O)cc(O)c3)ccc2CC1O (stereo not drawn) | > 30 µM | – | – | – | > 30 µM |
| CC(C)(O)C1Cc2cc3cc(-c4cc(F)cc(F)c4)oc3cc2O1 (stereo not drawn) | 0.36 µM | – | – | – | > 30 µM |
| CC1(C)Oc2cc(OC(=O)c3cccc(OCc4ccccc4)c3)ccc2CC1O (stereo not drawn) | 5.3 µM | – | – | – | > 30 µM |
| CC(C)(O)C1Cc2cc3cc(-c4ccc(OCc5ccccc5)cc4)oc3cc2O1 (stereo not drawn) | 0.49 µM | – | – | – | > 30 µM |
| CC1(C)Oc2cc(OC(=O)c3cc(OCc4ccccc4)cc(OCc4ccccc4)c3)ccc2CC1O (stereo not drawn) | 2.6 µM | – | – | – | > 30 µM |
| CC1(C)Oc2cc(OC(=O)c3ccc(O)cc3)ccc2CC1O (stereo not drawn) | > 30 µM | – | – | – | > 30 µM |
| CC1(C)Oc2cc(OC(=O)c3ccc(OCc4ccccc4)cc3)ccc2CC1O (stereo not drawn) | 12.9 µM | – | – | – | > 30 µM |
| CC1(C)Oc2cc(OC(=O)c3ccc(O)c(O)c3)ccc2CC1O (stereo not drawn) | > 30 µM | – | – | – | > 30 µM |
| Cn1cncc1-c1cc2cc3c(cc2o1)OC(C(C)(C)O)C3 (stereo not drawn) | > 0.03 µM | – | – | – | > 30 µM |
| CC(C)(O)C1Cc2ccc(OC(=O)c3cc(O)cc(O)c3)cc2O1 (stereo not drawn) | > 30 µM | – | – | – | > 30 µM |
| CC1(C)Oc2cc(OC(=O)c3ccc(-c4cccc([N+](=O)[O-])c4)cc3)ccc2CC1O (stereo not drawn) | 17.5 µM | – | – | – | > 30 µM |
| CC1(C)Oc2cc(OC(=O)c3ccc(-c4cccc(C#N)c4)cc3)ccc2CC1O (stereo not drawn) | > 30 µM | – | – | – | > 30 µM |
| CC1(C)Oc2cc(OC(=O)c3ccc(-c4ccc(F)cc4F)cc3)ccc2CC1O (stereo not drawn) | 17.6 µM | – | – | – | > 30 µM |
| CC1(C)Oc2cc3oc(-c4cc(O)cc(O)c4)cc3cc2CC1O (racemic) [(+/-)-MORACIN P] | 10.7 µM | – | – | – | > 30 µM |
| CC1(C)Oc2cc(OC(=O)c3ccc(Br)cc3)ccc2CC1O (stereo not drawn) | 16.8 µM | – | – | – | > 30 µM |

Further lines, with some results ahead:

| IC50 [1] | inhibition [3] | inhibition [4] | inhibition [5] | SMILES | IC50 [2] |
| --- | --- | --- | --- | --- | --- |
| 0.00676 µM | Dose-dependent effect | – | – | CC(C)(O)[C@H]1Cc2cc3cc(-c4cc(O)cc(O)c4)oc3cc2O1 | – |
| 0.0107 µM | – | – | – | CC1(C)Oc2cc3oc(-c4cc(O)cc(O)c4)cc3cc2C[C@H]1O [MORACIN P] | – |
| 0.046 µM | – | – | – | CC(C)(O)C1Cc2cc3cc(-c4cccc(O)c4)oc3cc2O1 (stereo not drawn) | > 30 µM |
| 0.001 µM | Dose-dependent effect | Active | – | CC(C)(O)[C@H]1Cc2cc3cc(-c4ccc(O)cc4)oc3cc2O1 | > 30 µM |
| 0.0042 µM | Dose-dependent effect | – | Dose-dependent effect | CC(C)(O)C1Cc2cc3cc(-c4ccc(O)cc4)oc3cc2O1 (stereo not drawn) | > 30 µM |
| 0.11 µM | – | – | – | COc1ccc(-c2cc3cc4c(cc3o2)OC(C(C)(C)O)C4)cc1 (stereo not drawn) | > 30 µM |
| 0.054 µM | – | – | – | CCOC(=O)COc1ccc(-c2cc3cc4c(cc3o2)OC(C(C)(C)O)C4)cc1 (stereo not drawn) | > 30 µM |
| 0.01 µM | – | – | – | COc1cc(OC)cc(-c2cc3cc4c(cc3o2)OC(C(C)(C)O)C4)c1 (stereo not drawn) | > 30 µM |
| 0.007 µM | – | – | – | COc1cccc(-c2cc3cc4c(cc3o2)OC(C(C)(C)O)C4)c1 (stereo not drawn) | > 30 µM |
| 0.00676 µM | – | – | – | CC(C)(O)C1Cc2cc3cc(-c4cc(O)cc(O)c4)oc3cc2O1 (racemic) [MORACIN O] | > 30 µM |
| 0.054 µM | – | – | – | CC(C)(O)C1Cc2cc3cc(-c4ccccc4)oc3cc2O1 (stereo not drawn) | > 30 µM |

Source: ChEMBL document CHEMBL1795261, “HIF-1α inhibitors: synthesis and biological evaluation of novel moracin O and P analogues” (Eur J Med Chem, 2011)
